These results are taken from ChEMBL document CHEMBL3526009, “Breast cancer resistance protein (ABCG2) determines distribution of genistein phase II metabolites: reevaluation of the roles of ABCG2 in the disposition of genistein” (Drug Metab Dispos, 2012).

The nature of data set [1]: Stability in potassium phosphate buffer at pH 7.4 up to 4 hrs. The data set is classed as physicochemical. As to conditions: pH 7.4, 4 h. The method in brief:
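Negative control run under the blood-incubation conditions but in 50 mM potassium phosphate buffer, pH 7.4, instead of blood. Genistein glucuronides (G-7-G plus G-4′-G, with aglycone) or sulfates (G-7-S plus G-4′-S, with aglycone) held at 37°C in a shaking water bath up to 4 h. Sampled at 0, 60, 120 and 240 min and read by UPLC-MS/MS.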

The nature of data set [2]: Biliary excretion in BCRP-/- mouse treated with genistein measured after 2.5 hrs post intestinal perfusion by UPLC-MS/MS analysis. The data set is classed as ADME, Bile. As to conditions: in vivo, other. In short, it runs like this:
(§1)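 Gallbladder bile taken after 2.5 h of simultaneous small intestine/colon perfusion with 10 μM genistein (HBSS pH 7.4, 0.191 ml/min) in FVB or Bcrp1(−/−) mice (n = 4). Bile diluted 20-fold in HBSS, daidzein internal standard in acetonitrile added, dried and reconstituted. Genistein and conjugates quantified by UPLC-MS/MS.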

For the next data set, the system named is Blood. The data set can be described thus: Stability in Wistar rat blood at 3 uM up to 4 hrs by UPLC-MS/MS analysis. The format is ADME, tissue-based. The method in brief:
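Genistein glucuronide mixture (G-7-G plus G-4′-G, 3 μM) with 3.8 μM genistein incubated in fresh rat whole blood, 37°C shaking water bath. Sampled at 0, 60, 120 and 240 min. Reaction stopped with acetonitrile containing daidzein internal standard. Genistein and conjugates quantified by UPLC-MS/MS using multiple reaction monitoring. n = 3.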

The nature of data set [3]: Biliary excretion in wild-type FVB mouse treated with genistein measured after 2.5 hrs post intestinal perfusion by UPLC-MS/MS analysis. The conditions noted are these: in vivo, other. The format is ADME, Bile. The method in brief: as §1

Molecules are shown by their SMILES.

With `O=C(O)[C@H]1O[C@@H](Oc2ccc(-c3coc4cc(O)cc(O)c4c3=O)cc2)[C@H](O)[C@@H](O)[C@@H]1O`, the Stability entry (in data set [1]; with Blood) was “Stable” each time. Besides, the Drug excretion entry in data set [2] and in data set [3] was “metabolite_detected” in each case.
